This sample holds only a part of the variants without activity.
B1: tRNA (parent)
chain: GUUCCGUUGGCGUAAUGGUAACGCGUCUCCCUCCUAAGGAGAAGACUGCGGGUUCGAGUCCCGUACGGAACG

Variants of: B1
Assay: yeast fitness relative to wild type (ratio to wild type); higher = fitter; tRNA-Arg(CCU), competitive growth, 37 C, YPD
Outline: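 For this measurement, the tRNA-Arg(CCU) gene was varied by chemical synthesis at a 3% per-site mutation rate across 69 sites, and each variant was placed at the native genomic locus in Saccharomyces cerevisiae. The pooled strains went through a 24-hour competition in YPD at 37°C in six parallel replicates, with amplicons from start and end populations read by 100-nucleotide paired-end sequencing. Darwinian fitness relative to wild type followed from the change in each genotype's frequency. Genotypes needed ≥ 100 starting reads, and estimates < 0.5 were set to 0.5.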

| Variant | yeast fitness |
| --- | --- |
| GUUCCGUUGGCGUAAUGGUAACGCGUCUCCCUCCUAAGAAGAAGACUGCGGCUUGGAGUCCCGUACGGAACG [G39A G52C C55G] | 0.541 |
| GUUCCGUUGGCGUAAUGGUAACGCGUCUCCCUCCUAAGAAGAAAACUGCAGGUUCGAGUCCCGUACGGAACG [G39A G44A G50A] | 0.607 |
| GUUCCGUUGGCGUAAUGGUAACGCGUCUCCCUCCUAAGAAGAAGACUCCGGGUUCGAGUCCCGUACGGAACG [G39A G48C] | 0.718 |
| GUUCCGUUGGCGUAAUGGUAACGCGUCUCCCUCCUAAGCAGACGACUGCGGGUUCAAGUGCCGUACGGAACG [G39C A43C G56A C60G] | ≤ 0.5 |
| GUUCCGUUGGCGUAAUGGUAACGCGUCUCCCUCCUAAGAAGAAGACUGGGGGUUCGAGUCCCGUACGGUACG [G39A C49G A69U] | ≤ 0.5 |
| GUUCCGUUGGCGUAAUGGUAACGCGUCUCCCUCCUAAGAAGAAGACUGUGGGUUCGAGUCCUGUACGGAACG [G39A C49U C62U] | 0.664 |
| GUUCCGUUGGCGUAAUGGUAACGCGUCUCCCUCCUAAGAAGAAGAAUGCGGGUUCGAGUCCCGUACGGAACG [G39A C46A] | 1.01 |
| GUUCCGUUGGCGUAAUGGUAACGCGUCUCCCUCCUAAGAAGAAGACUGAGGGUUCGAGUCCCGUACGGAACG [G39A C49A] | 0.598 |
| GUUCCGUUGGCGUAAUGGUAACGCGUCUCCCUCCUAAGAAGAAGACUGGGGGUUCGAGUCCCGUACGGAACG [G39A C49G] | 0.66 |
| GUUCCGUUGGCGUAAUGGUAACGCGUCUCCCUCCUAAGAAGAAGACUGCGGGUUGAAGUCCCGUACGGUGCG [G39A C55G G56A A69U A70G] | ≤ 0.5 |
| GUUCCGUUGGCGUAAUGGUAACGCGUCUCCCUCCUAAGAAGAUGACUGCGGGUUCGGGUCCCGUACGGAACG [G39A A43U A57G] | 0.562 |
| GUUCCGUUGGCGUAAUGGUAACGCGUCUCCCUCCUAAGAAGCAGACUGCGGGUUCGAGUCCCGUACGGAACG [G39A A42C] | 0.646 |
| GUUCCGUUGGCGUAAUGGUAACGCGUCUCCCUCCUAAGAAGGAGACUGCGGGUUCGAGUCCCGUACGGAACG [G39A A42G] | 0.811 |
| GUUCCGUUGGCGUAAUGGUAACGCGUCUCCCUCCUAAGAAGAAGACUGCGGGAUCGAGUCCCGUACGCAACG [G39A U53A G68C] | ≤ 0.5 |
| GUUCCGUUGGCGUAAUGGUAACGCGUCUCCCUCCUAAGAAGAAGACUGCGGGUUCGAGUCACGUACGGAACG [G39A C61A] | 0.789 |
| GUUCCGUUGGCGUAAUGGUAACGCGUCUCCCUCCUAAGAAGAAGACUGCGGGUUCGAGUCUCGUACGGAACG [G39A C61U] | 0.866 |
| GUUCCGUUGGCGUAAUGGUAACGCGUCUCCCUCCUAAGAAGAAGACUGCGGGUUCGGGUCCCGUACGGAACG [G39A A57G] | 0.79 |
| GUUCCGUUGGCGUAAUGGUAACGCGUCUCCCUCCUAAGAAGAAGACUGCGGGUUCGUGUCCCGUACGGAACG [G39A A57U] | 0.834 |
| GUUCCGUUGGCGUAAUGGUAACGCGUCUCCCUCCUAAGAAGAAGACUGCGGGUUGGAGUCCCGUACGGAACG [G39A C55G] | 0.726 |

| Variant | yeast fitness |
| --- | --- |
| GUUCCGUUGGCGUAAUGGUAACGCGUCUCCCUCCUAAGAAGAAGACUGCGGGUUUGAGUCCCGUACGGAACG [G39A C55U] | 0.873 |
| GUUCCGUUGGCGUAAUGGUAACGCGUCUCCCUCCUAAGAAGAAGACUGCGGGUUAGAGUCCCGUACGGAACG [G39A C55A] | 0.696 |
| GUUCCGUUGGCGUAAUGGUAACGCGUCUCCCUCCUAAGAAGAAGACUGAGGAUUCGAGUCCCAUACGGACCG [G39A C49A G52A G63A A70C] | ≤ 0.5 |
| GUUCCGUUGGCGUAAUGGUAACGCGUCUCCCUCCUAAGCAGGUGACUGCGGGUUCGAGUCCUGUACGGUACG [G39C A42G A43U C62U A69U] | ≤ 0.5 |
| GUUCCGUUGGCGUAAUGGUAACGCGUCUCCCUCCUAAGCUGAAGACUGCGGGUUCGAGUCCCGGACGGAACG [G39C A40U U64G] | ≤ 0.5 |
| GUUCCGUUGGCGUAAUGGUAACGCGUCUCCCUCCUAAGAAGAAGACUGCGGGUACGAGUCCCGUACGGAACG [G39A U54A] | 0.61 |
| GUUCCGUUGGCGUAAUGGUAACGCGUCUCCCUCCUAAGAAGAAGACUGCGGGUUCGAGUGCCGUACGGAGCG [G39A C60G A70G] | ≤ 0.5 |
| GUUCCGUUGGCGUAAUGGUAACGCGUCUCCCUCCUAAGAACAAGAAUGCGGGUUCGAGUCCCGUACGAAACG [G39A G41C C46A G68A] | 0.55 |
| GUUCCGUUGGCGUAAUGGUAACGCGUCUCCCUCCUAAGAAGAAGACUGCGGGUUCGAGUCCCGUACGCAGCG [G39A G68C A70G] | ≤ 0.5 |
| GUUCCGUUGGCGUAAUGGUAACGCGUCUCCCUCCUAAGAAGAAGACUGCGGGUUCGAGUCCCCUACGGAACG [G39A G63C] | 0.728 |
| GUUCCGUUGGCGUAAUGGUAACGCGUCUCCCUCCUAAGAAGAAGACUGCGGGUUAAAGUCCCGUACCGAACG [G39A C55A G56A G67C] | ≤ 0.5 |
| GUUCCGUUGGCGUAAUGGUAACGCGUCUCCCUCCUAAGAAGAAGACUGCGGGUUCGAGCCCCGUACGGAACG [G39A U59C] | 0.956 |
| GUUCCGUUGGCGUAAUGGUAACGCGUCUCCCUCCUAAGAAGAAGACUGCGGGUUCGAGUCCCGUACGUAACG [G39A G68U] | 0.824 |
| GUUCCGUUGGCGUAAUGGUAACGCGUCUCCCUCCUAAGAAGAAGACUGCGGGUUUGAGUCACGUACGGAACG [G39A C55U C61A] | ≤ 0.5 |
| GUUCCGUUGGCGUAAUGGUAACGCGUCUCCCUCCUAAGAAGAAGACUGUGGGUUCGUGUCCCGUACGGAACG [G39A C49U A57U] | 0.562 |
| GUUCCGUUGGCGUAAUGGUAACGCGUCUCCCUCCUAAGAAGAAGACUGCGGGUUCGAGUCCCGUACGGACCG [G39A A70C] | 1.04 |
| GUUCCGUUGGCGUAAUGGUAACGCGUCUCCCUCCUAAGAAGAAGACUGCGCGUUCGAGCCCCGUACGGAACG [G39A G51C U59C] | ≤ 0.5 |
| GUUCCGUUGGCGUAAUGGUAACGCGUCUCCCUCCUAAGAAGAUGACUGCGGGUUCGAGUCCCGUACGGAACG [G39A A43U] | 0.811 |
| GUUCCGUUGGCGUAAUGGUAACGCGUCUCCCUCCUAAGAAGCAGACUGCGGGUUCGAGUCUCGUACGGAACG [G39A A42C C61U] | 0.542 |
